The conditions of data set [1]: introduction; ref [15]–[17]; cited from earlier work.
The conditions of data set [2]: introduction; ref [15]–[17]; cited from earlier work. This is another data set of the same source.
Data set [3] can be described thus: Serum teicoplanin trough concentration. Type of data set: in vivo, Chinese patients. The note with it: day 4. In a few lines:
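Day-4 serum (2–3 mL, additive-free tubes, spun 3,500 rpm 10 min) drawn 30 min before maintenance dose; trough measured by HPLC. Cure or failure judged days 5–7 after last dose from symptoms, laboratory and bacteriological findings. Target 15–30 mg/L; mean ± SD.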

The mark [4] stands for this setting: Group B, n=30, loading 400 mg q12h x3, maintenance 400 mg/day.
Where [5] appears, read: Group C, n=17, loading 400 mg q12h x2, maintenance 200 mg/day.
Setting [6] is: Group D, n=30, loading 400 mg q12h x1-3, maintenance 200 mg/day.

Turning to teicoplanin, in data set [1], the plasma protein-binding rate result is on record as “over 90%”. In addition, in data set [2], the elimination half-life is 30 to 180 h. Moreover, the “Mean teicoplanin Cmin for a failure” value in data set [3] (38 patients with failed response, all groups, mean ± SD, SD) turned out to be 10010 ± 2370 ng/mL. The “Mean teicoplanin Cmin for a successful response” value in data set [3] (75 patients with clinical cure, all groups, mean ± SD, SD) amounted to 18920 ± 5120 ng/mL. Besides, the “Proportion of patients achieving target range Cmin 15–30 mg/L” value came to 66.67% in data set [3] (setting [4]), 70.59% in data set [3] (setting [5]) and 23.33% in data set [3] (setting [6]). Besides, the “Proportion of patients with Cmin 10–30 mg/L” value in data set [3] (setting [4]) was 86.67%; in data set [3] (setting [5]) it was 88.23%; in data set [3] (setting [6]) it was 70%.

The values above are taken from publication PMC5759846 (Infection and Drug Resistance, 2018).
